pIC50: −log10 of the molar value. Non-standard residues stand in square brackets, D forms with d. Residues, ends and D or L forms follow the SMILES beside them. Sar = CNCC(=O)O
How the values were obtained:
PEPT1 [1] = experiment: Drug uptake in CHO cells expressing chicken PEPT1 measured at pH 6; type: ADME, cell-based, Gallus gallus; conditions: CHO cells expressing chicken PEPT1, pH 6
PEPT1 [2] = experiment: Drug uptake in Xenopus laevis oocytes expressing sheep PEPT1 measured at pH 5.5 and -60 mV by two-electrode voltage-clamp electrophysiology; type: ADME, cell-based, Ovis aries; conditions: Xenopus laevis oocytes expressing sheep PEPT1, pH 5.5
[3] = Ratio of Km for human recombinant PEPT1 expressed in Pichia pastoris GS115 to Km for rat recombinant PEPT1 expressed in Pichia pastoris GS115; type: ADME
PEPT1 [4] = experiment: Drug uptake in human HeLa cells expressing monkey PEPT1 measured at pH 6; type: ADME, cell-based, Macaca mulatta; conditions: rhesus monkey, HeLa cells expressing monkey PEPT1, pH 6
PEPT1 [5] = experiment: Drug uptake in Xenopus laevis oocytes expressing chicken PEPT1 measured at pH 6 and -60 mV by two-electrode voltage-clamp electrophysiology; type: ADME, cell-based, Gallus gallus; conditions: Xenopus laevis oocytes expressing chicken PEPT1, pH 6
PEPT1 [6] = experiment: Ratio of Km for human recombinant PEPT1 expressed in Pichia pastoris GS115 to Km for mouse recombinant PEPT1 expressed in Pichia pastoris GS115; type: ADME; conditions: not told
PEPT1 [7] = experiment: Drug uptake in CHO cells expressing pig PEPT1 measured at pH 6; type: ADME, cell-based, Sus scrofa; conditions: CHO cells expressing pig PEPT1, pH 6
PEPT1 [8] = experiment: Drug uptake in Xenopus laevis oocytes expressing salmon PEPT1 measured at pH 6.5 and -60 mV by two-electrode voltage-clamp electrophysiology; type: ADME, cell-based; conditions: salmonidae, Xenopus laevis oocytes expressing salmon PEPT1, pH 6.5
[9] = target: T1, Solute carrier family 15 member 1 (Oryctolagus cuniculus, UniProt P36836); experiment: Drug uptake in Xenopus laevis oocytes expressing rabbit PEPT1 measured at pH 5.5 and -60 mV by two-electrode voltage-clamp electrophysiology; type: ADME, cell-based
T1 sequence (P36836 whole entry): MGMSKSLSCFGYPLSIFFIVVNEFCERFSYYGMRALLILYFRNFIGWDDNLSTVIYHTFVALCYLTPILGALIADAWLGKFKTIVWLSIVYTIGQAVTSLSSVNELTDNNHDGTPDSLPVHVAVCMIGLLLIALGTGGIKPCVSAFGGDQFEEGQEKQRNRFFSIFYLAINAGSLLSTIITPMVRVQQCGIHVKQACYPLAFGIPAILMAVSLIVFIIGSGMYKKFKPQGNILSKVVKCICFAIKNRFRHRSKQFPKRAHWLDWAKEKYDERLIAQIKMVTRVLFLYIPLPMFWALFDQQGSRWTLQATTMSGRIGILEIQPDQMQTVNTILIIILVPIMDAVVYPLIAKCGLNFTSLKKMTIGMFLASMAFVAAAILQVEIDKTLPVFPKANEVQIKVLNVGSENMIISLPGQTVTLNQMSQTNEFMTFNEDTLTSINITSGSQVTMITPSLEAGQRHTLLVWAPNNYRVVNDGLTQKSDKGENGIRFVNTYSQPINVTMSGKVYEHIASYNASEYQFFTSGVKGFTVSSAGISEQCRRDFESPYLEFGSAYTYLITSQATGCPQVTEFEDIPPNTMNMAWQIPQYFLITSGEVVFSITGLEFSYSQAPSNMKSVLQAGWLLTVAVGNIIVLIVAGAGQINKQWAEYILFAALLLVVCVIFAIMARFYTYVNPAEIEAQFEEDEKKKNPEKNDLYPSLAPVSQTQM

[10] = target: T2, Solute carrier family 15 member 1 (Homo sapiens, UniProt P46059); experiment: Inhibition of human recombinant PEPT1 expressed in Pichia pastoris GS115 assessed as [3H]GlySar uptake after 30s by dual-channel liquid scintillation counting analysis
T2 sequence (P46059 whole entry): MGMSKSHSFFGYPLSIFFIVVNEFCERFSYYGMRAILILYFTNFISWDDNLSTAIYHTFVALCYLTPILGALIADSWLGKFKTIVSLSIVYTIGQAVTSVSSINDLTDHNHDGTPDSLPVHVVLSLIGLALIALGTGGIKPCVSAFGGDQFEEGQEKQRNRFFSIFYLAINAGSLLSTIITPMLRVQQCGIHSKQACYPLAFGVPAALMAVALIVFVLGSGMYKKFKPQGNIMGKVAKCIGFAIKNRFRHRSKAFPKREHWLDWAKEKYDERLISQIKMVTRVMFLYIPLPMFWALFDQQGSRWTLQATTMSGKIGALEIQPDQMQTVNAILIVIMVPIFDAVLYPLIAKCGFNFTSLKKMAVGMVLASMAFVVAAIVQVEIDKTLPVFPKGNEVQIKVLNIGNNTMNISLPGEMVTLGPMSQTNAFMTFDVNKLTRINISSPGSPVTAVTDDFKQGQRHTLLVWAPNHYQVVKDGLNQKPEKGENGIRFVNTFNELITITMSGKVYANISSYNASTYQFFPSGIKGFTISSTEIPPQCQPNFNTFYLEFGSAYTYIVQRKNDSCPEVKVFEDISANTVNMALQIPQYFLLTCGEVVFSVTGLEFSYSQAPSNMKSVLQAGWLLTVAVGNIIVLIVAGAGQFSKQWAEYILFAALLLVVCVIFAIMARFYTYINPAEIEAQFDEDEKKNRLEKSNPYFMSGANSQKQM

[11] = target: T2, Solute carrier family 15 member 1; experiment: Drug uptake in Pichia pastoris GS115 expressing human recombinant PEPT1 at 0 degC measured immediately after drug addition by dual-channel liquid scintillation counting analysis; type: ADME
Outline: (§1)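 Nonspecific binding of 5.0 µM [14C]oseltamivir is measured at 0°C in pH 6.5 phosphate buffer. The incubation is quenched immediately after adding the drug to the methanol-induced yeast suspension. Bound radioactivity is counted by liquid scintillation and expressed as pmol/OD600. Mean ± SE (n=6).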

[12] = target: T3, Solute carrier family 15 member 1 (Mus musculus, UniProt Q9JIP7); experiment: Drug uptake in Pichia pastoris GS115 expressing mouse recombinant PEPT1 at 0 degC measured immediately after drug addition by dual-channel liquid scintillation counting analysis; type: ADME; outline: as §1
T3 sequence (Q9JIP7 whole entry): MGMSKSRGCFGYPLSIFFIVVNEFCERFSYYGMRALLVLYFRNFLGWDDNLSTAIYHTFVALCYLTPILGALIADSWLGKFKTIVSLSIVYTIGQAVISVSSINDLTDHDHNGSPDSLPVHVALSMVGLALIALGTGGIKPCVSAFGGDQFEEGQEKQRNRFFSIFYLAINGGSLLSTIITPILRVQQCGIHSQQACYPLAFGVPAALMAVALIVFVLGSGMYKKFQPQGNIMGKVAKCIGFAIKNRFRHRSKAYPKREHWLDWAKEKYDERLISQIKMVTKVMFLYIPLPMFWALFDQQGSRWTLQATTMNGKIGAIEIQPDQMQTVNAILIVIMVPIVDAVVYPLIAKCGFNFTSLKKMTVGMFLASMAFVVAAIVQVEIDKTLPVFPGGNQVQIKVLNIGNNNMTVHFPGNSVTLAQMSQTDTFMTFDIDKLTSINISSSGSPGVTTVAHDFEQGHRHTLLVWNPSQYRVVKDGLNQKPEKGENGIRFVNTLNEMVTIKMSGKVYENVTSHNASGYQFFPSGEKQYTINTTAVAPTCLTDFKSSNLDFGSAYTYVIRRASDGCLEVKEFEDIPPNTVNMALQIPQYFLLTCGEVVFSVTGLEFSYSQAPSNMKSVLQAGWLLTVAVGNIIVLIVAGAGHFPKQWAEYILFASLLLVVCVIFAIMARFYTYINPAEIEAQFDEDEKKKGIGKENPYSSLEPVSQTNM

[13] = target: T4, Solute carrier family 15 member 1 (Rattus norvegicus, UniProt P51574); experiment: Drug uptake in Pichia pastoris GS115 expressing rat recombinant PEPT1 at 0 degC measured immediately after drug addition by dual-channel liquid scintillation counting analysis; type: ADME; outline: as §1
T4 sequence (P51574 whole entry): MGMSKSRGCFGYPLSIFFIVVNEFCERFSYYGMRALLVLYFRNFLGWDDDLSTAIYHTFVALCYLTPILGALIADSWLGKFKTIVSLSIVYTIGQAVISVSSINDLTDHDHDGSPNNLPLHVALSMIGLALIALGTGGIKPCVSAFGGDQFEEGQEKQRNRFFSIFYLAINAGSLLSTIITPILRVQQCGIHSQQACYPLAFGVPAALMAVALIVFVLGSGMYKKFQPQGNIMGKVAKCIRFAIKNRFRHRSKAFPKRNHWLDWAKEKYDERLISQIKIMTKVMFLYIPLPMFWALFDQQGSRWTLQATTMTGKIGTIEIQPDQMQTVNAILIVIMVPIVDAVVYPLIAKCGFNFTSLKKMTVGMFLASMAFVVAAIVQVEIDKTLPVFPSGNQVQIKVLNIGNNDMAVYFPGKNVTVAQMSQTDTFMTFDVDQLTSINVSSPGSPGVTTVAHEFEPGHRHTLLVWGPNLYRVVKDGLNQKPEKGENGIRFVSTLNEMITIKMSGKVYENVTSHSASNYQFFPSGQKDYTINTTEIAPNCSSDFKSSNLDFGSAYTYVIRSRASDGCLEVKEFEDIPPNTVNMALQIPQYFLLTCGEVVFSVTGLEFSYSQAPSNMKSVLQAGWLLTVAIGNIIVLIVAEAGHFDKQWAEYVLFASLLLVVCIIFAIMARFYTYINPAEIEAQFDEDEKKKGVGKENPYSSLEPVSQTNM

Komagataella pastoris [14] = experiment: Stability in Pichia pastoris GS115 expressing human recombinant PEPT1 at 5 uM measured for up to 30 mins by HPLC analysis; type: ADME, organism-based; conditions: 0.5 h
Outline: (§2)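 [14C]oseltamivir 5.0 µM with [14C]PEG200 5.0 µM internal standard was incubated with induced GS115 cells (vector, human, mouse or rat PEPT1) at 24°C, pH 6.5, for up to 30 min. Reactions were quenched with 20% trichloroacetic acid and centrifuged at 4°C. Supernate was analysed by HPLC with radiochemical detection; retention 14.9 min for oseltamivir, 3.6 min for PEG200. n=6.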

Komagataella pastoris [15] = experiment: Stability in Pichia pastoris GS115 expressing rat recombinant PEPT1 at 5 uM measured for up to 30 mins by HPLC analysis; type: ADME, organism-based; conditions: 0.5 h; outline: as §2
[16] = Protein binding in human at 50 to 500 mg, po bid; conditions: plasma
[17] = target: T3, Solute carrier family 15 member 1; experiment: Inhibition of mouse recombinant PEPT1 expressed in Pichia pastoris GS115 assessed as [3H]GlySar uptake after 30s by dual-channel liquid scintillation counting analysis
[18] = target: T4, Solute carrier family 15 member 1; experiment: Inhibition of rat recombinant PEPT1 expressed in Pichia pastoris GS115 assessed as [3H]GlySar uptake after 30s by dual-channel liquid scintillation counting analysis
Komagataella pastoris [19] = experiment: Stability in Pichia pastoris GS115 at 5 uM measured for up to 30 mins by HPLC analysis; type: ADME, organism-based; conditions: 0.5 h; outline: as §2
Komagataella pastoris [20] = experiment: Stability in Pichia pastoris GS115 expressing mouse recombinant PEPT1 at 5 uM measured for up to 30 mins by HPLC analysis; type: ADME, organism-based; conditions: 0.5 h; outline: as §2

Row | Km (PEPT1 [1]) | Km (PEPT1 [2]) | Ratio [3] | Km (PEPT1 [4]) | Km (PEPT1 [5]) | Km (PEPT1 [7]) | Km (PEPT1 [8]) | Km [9] | SMILES | selectivity ratio (PEPT1 [6]) | pIC50 [10] | Drug uptake [11] | Drug uptake [12] | Drug uptake [13] | Stability (Komagataella pastoris [14]) | Stability (Komagataella pastoris [15]) | fraction unbound [16] | pIC50 [17] | pIC50 [18] | Stability (Komagataella pastoris [19]) | Stability (Komagataella pastoris [20])
1 | 2600 µM | 610 µM | 5.4 | 350 µM | 470 µM | 940 µM | 500 µM | 1900 µM | CN(CC(=O)O)C(=O)CN [GLYCYLSARCOSINE] (H-Gly-[Sar]-OH) | 2.9 |  |  |  |  |  |  |  |  |  |  | 
2 |  |  |  |  |  |  |  |  | CCOC(=O)C1=C[C@@H](OC(CC)CC)[C@H](NC(C)=O)[C@@H](N)C1.O=P(O)(O)O [OSELTAMIVIR PHOSPHATE] |  | 1.56 | 0.2 pmol/OD | 0.2 pmol/OD | 0.2 pmol/OD | Stable | Stable | 0.58 | 1.97 | 1.74 | Stable | Stable
